MEKK2wt PB1 HTS – modulators of MEK5 binding to wildtype MEKK2, primary screen, biochemical, multiplex bead flow cytometry, Alexa488-MEK5; binding response (% of control), % at 10 µM; Alexa488-MEK5 binding to MEKK2 WT; actives lie on both sides; Mitogen-activated protein kinase kinase kinase 2 (Homo sapiens), Q9Y2U5; AID 1531, 2009; actives 1.1% (n = 290,000); in the data active = binding response below about 67% or above about 130%
MEKK2 mut-MEK5 – MEK5 binding signal on mutant MEKK2 PB1, primary screen, biochemical, multiplex bead flow cytometry, Alexa488-MEK5 | Alexa488-MEK5 binding to MEKK2 mutant | percent response, % at 10 µM | actives 0.35% (n = 290,000) | AID 1530, 2009; in the data active = percent response above about 24%, passing the limit was not always enough
MEKK3 PB1 HTS – modulators of MEKK3-MEK5 PB1 binding, primary screen, biochemical, wildtype MEKK3, multiplex bead flow cytometry, Alexa488-MEK5; Mitogen-activated protein kinase kinase kinase 3 (Homo sapiens), Q99759; bead-based flow cytometry, Alexa488-MEK5 binding to MEKK3; actives lie on both sides; 0 = blocked by unlabeled MEK5, 100 = vehicle; binding response (% of control), % at 10 µM; actives 1.4% (n = 290,000);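 active = binding response more than 3 SD above or below the average of its plate-row segment, actives on both sides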;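 also: Alexa488 bead fluorescence after subtracting the streptavidin-only scavenger bead signal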
ABCB1 inh – ABCB1 efflux pump inhibitors, primary screen, cell-based, multiplex, flow cytometry, ABCG2 counter-screen | ATP-dependent translocase ABCB1 (Homo sapiens), P08183 | CCRF-Adr cells, JC-1 efflux | inhibition, % at 6.6 µM | actives 0.067% (n = 190,000) | AID 1326, 2008; in the data active = inhibition above about 40%;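 also: 0% = vehicle and 100% = reference inhibitor; higher value means more JC-1 retained so stronger ABCB1 efflux block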
Target sequence (P08183 whole entry, looked up): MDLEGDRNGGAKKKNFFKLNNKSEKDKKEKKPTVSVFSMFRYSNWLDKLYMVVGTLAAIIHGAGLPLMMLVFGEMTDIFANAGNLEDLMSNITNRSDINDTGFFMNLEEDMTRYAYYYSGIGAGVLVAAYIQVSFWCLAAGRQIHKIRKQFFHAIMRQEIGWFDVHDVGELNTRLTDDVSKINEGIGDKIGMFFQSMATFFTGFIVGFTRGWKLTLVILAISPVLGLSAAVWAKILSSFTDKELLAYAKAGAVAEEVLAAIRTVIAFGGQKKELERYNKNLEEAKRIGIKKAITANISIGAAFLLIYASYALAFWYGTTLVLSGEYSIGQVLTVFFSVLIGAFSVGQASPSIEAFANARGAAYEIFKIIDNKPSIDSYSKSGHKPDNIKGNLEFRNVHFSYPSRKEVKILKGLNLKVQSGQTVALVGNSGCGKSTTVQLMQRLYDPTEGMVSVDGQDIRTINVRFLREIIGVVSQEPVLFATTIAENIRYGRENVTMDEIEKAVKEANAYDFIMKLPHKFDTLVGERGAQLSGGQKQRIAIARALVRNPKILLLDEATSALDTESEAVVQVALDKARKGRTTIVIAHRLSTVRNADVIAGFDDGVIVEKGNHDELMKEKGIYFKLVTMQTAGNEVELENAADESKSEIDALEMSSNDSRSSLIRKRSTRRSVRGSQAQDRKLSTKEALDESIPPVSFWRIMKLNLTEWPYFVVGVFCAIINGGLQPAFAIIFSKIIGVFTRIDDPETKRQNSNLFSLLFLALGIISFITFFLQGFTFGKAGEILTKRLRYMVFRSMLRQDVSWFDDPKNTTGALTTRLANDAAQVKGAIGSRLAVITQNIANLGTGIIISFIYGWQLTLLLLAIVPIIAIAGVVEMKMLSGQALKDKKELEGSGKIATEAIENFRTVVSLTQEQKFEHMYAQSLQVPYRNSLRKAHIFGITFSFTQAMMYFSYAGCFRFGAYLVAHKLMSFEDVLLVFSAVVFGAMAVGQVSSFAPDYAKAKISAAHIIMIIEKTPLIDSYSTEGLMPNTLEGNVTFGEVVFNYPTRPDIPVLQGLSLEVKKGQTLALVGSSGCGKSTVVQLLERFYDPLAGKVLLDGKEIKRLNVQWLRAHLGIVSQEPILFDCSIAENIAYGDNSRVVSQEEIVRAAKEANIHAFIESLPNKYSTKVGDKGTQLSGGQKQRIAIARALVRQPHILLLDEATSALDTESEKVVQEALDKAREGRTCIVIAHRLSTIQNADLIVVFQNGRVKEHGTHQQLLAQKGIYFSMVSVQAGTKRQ
ABCG2 block – ABCG2 efflux pump inhibitors, primary screen, multiplex with ABCB1, IgMXP3 cells, flow cytometry | inhibition, % at 6.6 µM | JC-1 efflux | actives 0.1% (n = 190,000) | AID 1325, 2008;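 active = inhibition above 80%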;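 also: 0% = DMSO and 100% = nicardipine control wells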
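Times: 10 min at 25 °C | Test system: Two drug-resistant human cell lines, ABCG2 and ABCB1 | Quantity: 3 million cells/mL final, two lines in 1:1 ratio | Signal: Flow cytometry, 530 nm JC-1 signal | Dosing: Compound at 6.6 µM | Controls: Nicardipine and DMSO wells | Reagent: JC-1 as fluorescent efflux pump substrate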
WT yeast gro inh – growth inhibition of WT strain, primary screen, mitochondrial fusion inhibitor project, WT and mutant strains, chemical genetic; mitochondrial fusion phenotypic screen; inhibition, % at 10 µM; actives 2.1% (n = 190,000); in the data active = inhibition above about 58%; tested in S. cerevisiae
MEKK2wt confirm – modulators of MEK5 binding to wildtype MEKK2, confirmation, biochemical, single concentration, multiplex bead flow cytometry. shares compounds with MEKK3 PB1 HTS. Alexa488-MEK5 binding to MEKK2 WT; actives lie on both sides. binding response (% of control), % at 10 µM. actives 2.4% (n = 5,900). AID 1892, 2009; in the data active = binding response below about 16% or above about 210%; inactive = in between
MEKK2mut confirm – mutant MEKK2 PB1-MEK5 binding signal retest – biochemical, single concentration, multiplex bead flow cytometry, confirmation | shares compounds with MEKK3 PB1 HTS | Alexa488-MEK5 binding to MEKK2 mutant | percent response, % at 10 µM | actives 2% (n = 5,900) | AID 1893, 2009; in the data active = percent response mostly above about 71%, no sharp cut-off; inactive = mostly below about 38%;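 also: higher means compound restores mutant binding toward wildtype level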
MEKK3-MEK5 inh – MEKK3 wild-type PB1 binding to MEK5, inhibitors, confirmation, biochemical, bead multiplex flow cytometry, single concentration, wildtype. Alexa488-MEK5 binding to MEKK3; active compounds read low. binding response (% of control), % at 10 µM. shares compounds with MEKK3 PB1 HTS. AID 1894, 2009. actives 1.8% (n = 5,900);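 active = binding response below 72% of control, or above a set upper limit, though filed actives all read lower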;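 also: 100% = DMSO only wells and 0% = binding blocked by excess unlabeled MEK5; lower values mean stronger disruption of MEK5 binding to MEKK3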
* hit, by the source's call; x = not tested or not shown; ! = repeats disagree; [ ] = dose if it differs, or a comment. Shown are actives, neighbours in structure and some others; about 3.5% of the full set was active somewhere.

SMILES	MEKK2wt PB1 HTS	MEKK2 mut-MEK5	MEKK3 PB1 HTS	ABCB1 inh	ABCG2 block	WT yeast gro inh	MEKK2wt confirm	MEKK2mut confirm	MEKK3-MEK5 inh
CC1=C(C(=O)OCC(C)C)C(c2ccccc2Cl)NC(=O)N1C (stereo not drawn)	106.0	12.0	105.0	1.3	2.7	-4.0	x	x	x
Cc1ccc(C#N)c(SCc2ccccc2F)n1	59.0	-14.0	49.0*[inhibitor]	x	x	x	104.0	0.0	102.0
COc1ccc2sc(N(CCCN(C)C)C(=O)c3nc4ccccc4s3)nc2c1	195.0*	25.0	111.0	0.9	4.5	9.0	166.0	38.0	104.0
C/C=C/C=N/NC(=O)CN(c1ccc(Br)cc1)S(=O)(=O)c1ccccc1	112.0	1.0	149.0*	0.5	2.9	6.4	97.0	-1.0	99.0
OCCN1CCN(c2ncnc3c2c(-c2ccccc2)cn3-c2ccc(F)cc2)CC1	105.0	0.0	97.0	1.2	2.2	5.8	x	x	x
O=C(CSc1nc2ccccc2c(=O)n1Cc1ccc(Cl)cc1)NCc1cccs1	96.0	-2.0	100.0	1.6	2.3	1.6	x	x	x
Cc1nn(Cc2ccc(Cl)cc2)c(C)c1NC(=O)CSc1n[nH]c(C)c1[N+](=O)[O-]	112.0	0.0	142.0*	1.0	22.8	-2.3	108.0	1.0	104.0
Cc1nn(C)c(Sc2ccccc2N)c1[N+](=O)[O-]	99.0	-2.0	97.0	0.4	0.5	-13.9	x	x	x
CC(=O)c1c(C)[nH]c(C(=O)OCC(=O)N2CCc3ccccc32)c1C	1.0*[inhibitor]	-41.0	2.0*[inhibitor]	3.2	31.2	6.7	106.0	2.0	101.0
Cc1cc(C)c(S(=O)(=O)N2CCCOC2CNC(=O)C(=O)NCCc2c[nH]c3ccccc23)c(C)c1 (stereo not drawn)	100.0	-1.0	102.0	5.4	18.5	-5.8	x	x	x
CC1(C)SC2[C@H](NC(=O)C(NC(=O)N3CCNC3=O)c3ccccc3)C(=O)N2C1C(=O)O (stereo partly drawn)	94.0	-4.0	104.0	0.3	0.3	1.7	x	x	x
O=C(NC1CCN(Cc2ccccc2)CC1)c1cccc(Br)c1	110.0	6.0	105.0	x	x	x	x	x	x
Cc1c(CN2CCN(CC(C)C)C(CCO)C2)[nH]c2ccc(Cl)cc12 (stereo not drawn)	119.0	8.0	105.0	x	x	x	x	x	x
O=C(CN1C(=O)CCSc2ccc(S(=O)(=O)N3CCOCC3)cc21)Nc1cccc(F)c1	103.0	4.0	104.0	x	x	x	x	x	x
Cc1csc2ncc(C(=O)NCCC(c3ccccc3)c3ccccc3)c(=O)n12	123.0	27.0	130.0*	x	x	x	101.0	3.0	97.0
CCC(C)(C)c1ccc(OCCCC[n+]2ccc(C)cc2)c(C(C)(C)CC)c1	189.0*	56.0*	103.0	1.0	-2.1	98.9*	181.0	37.0	107.0
O=S(=O)(c1ccc(N2CCN(CCO)CC2)nc1)N1CCCCC1	100.0	3.0	102.0	0.7	1.8	-1.6	x	x	x
O=C(OCc1nnc(-c2ccccc2)o1)C1CCN(S(=O)(=O)c2cccs2)CC1	101.0	1.0	100.0	0.5	0.9	3.1	x	x	x
CC(/C=C/c1ccccc1)=N/NC(=O)C(O)c1ccccc1 (stereo not drawn)	112.0	1.0	156.0*	-0.6	-0.5	-15.3	101.0	1.0	101.0
CCCCCc1nnc(NC(=O)CN2C(=O)C3CCCCC3C2=O)s1 (stereo not drawn)	109.0	8.0	106.0	x	x	x	x	x	x
Cc1nnc(SCC(=O)NCc2ccccc2Cl)n(N)c1=O	107.0	1.0	130.0*	0.0	0.4	6.8	111.0	7.0	102.0
Cc1ccccc1OCCCn1c(=O)sc2ccccc21	111.0	6.0	112.0	0.5	4.7	30.8	x	x	x
N/C(=N\O)c1cn(Cc2ccccc2Cl)c2ccccc12	103.0	4.0	100.0	x	x	x	x	x	x
O=[N+]([O-])c1cccc(-c2n[nH]c(=S)n2Cc2ccccc2)c1	105.0	3.0	101.0	-0.3	4.1	16.2	x	x	x
O=C(NCCCN1CCOCC1)c1ccc(/C=C2\Oc3ccccc3N(Cc3ccccc3F)C2=O)cc1	133.0	22.0	105.0	x	x	x	x	x	x
SMILES	MEKK2wt PB1 HTS	MEKK2 mut-MEK5	MEKK3 PB1 HTS	ABCB1 inh	ABCG2 block	WT yeast gro inh	MEKK2wt confirm	MEKK2mut confirm	MEKK3-MEK5 inh
COc1ccc(N2CCN(C(=O)CNC(=O)c3ccco3)CC2)cc1	113.0	6.0	108.0	x	x	x	x	x	x
CC(=O)Nc1ccc(N2C(=O)CSC2c2ccc(F)cc2)cc1 (stereo not drawn)	80.0	-4.0	81.0*[inhibitor]	0.2	0.4	-0.3	99.0	0.0	100.0
N=c1n(CCN2CCCCC2)c2ccccc2n1CC(O)c1cccc(Br)c1 (stereo not drawn)	129.0	20.0	97.0	0.2	4.3	-5.7	x	x	x
CN=C(NC1CCCCC1)c1ccc(Cl)cc1	103.0	1.0	105.0	-0.2	0.1	9.2	x	x	x
CN(Cc1ccccc1)c1ccc(C(=O)O)cc1[N+](=O)[O-]	94.0	0.0	99.0	0.3	2.2	-12.0	x	x	x
CCCCCCCCCCCCCCCC[n+]1cccc2ccccc21	157.0*	9.0	133.0*	0.3	-4.2	97.9	252.0*	165.0*	112.0
Cc1nn(Cc2ccccc2)c(C)c1NC(=O)CSc1n[nH]c(C)c1[N+](=O)[O-]	100.0	0.0	134.0*	0.7	15.7	-1.5	100.0	0.0	100.0
O=C(NCc1ccco1)c1ccc(S(=O)(=O)N2CCCCC2)cc1	114.0	0.0	130.0*	1.8	9.2	7.7	106.0	5.0	106.0
CCCCCNC(=O)C1CC(=O)OC12CCCCC2 (stereo not drawn)	101.0	-6.0	102.0	-0.4	-0.9	6.6	x	x	x
CC(=O)c1c(N2CCN(CCO)CC2)nc(=S)n(-c2ccccc2)c1C	103.0	1.0	104.0	0.8	10.6	8.3	x	x	x
Cn1ncc(Br)c1C(=O)NC1CCCCC1	98.0	2.0	101.0	x	x	x	x	x	x
COc1ccc(C(=O)CSc2nc(C(C)(C)C)nc3ccccc23)cc1	97.0	0.0	99.0	1.1	6.7	40.5	x	x	x
N#Cc1nc(-c2cccc3ccccc23)oc1NCCN1CCCCC1	159.0*	12.0	109.0	0.1	1.1	35.6	175.0	49.0	114.0

Assay outcomes deposited in PubChem by several laboratories.
